The list is not random: actives were taken first. Their share in the collection is about 3.7%.
KCNQ1 act = potentiators or activators of KCNQ1 channel, primary screen, cell-based, thallium flux, high-throughput | Potassium voltage-gated channel subfamily KQT member 1 (Homo sapiens), P51787 | CHO-K1 KCNQ1, thallium flux FluxOR fluorescence; active compounds read high | B-score at 10 µM | actives 0.35% (n = 310,000) | AID 2648, 2010;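 active = fluorescence ratio B-score, a plate-corrected score, at least three library SD, with initial intensity B-score within 5 SD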
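System: CHO-K1 cells stably expressing KCNQ1 / Medium: assay buffer for compound exposure, DMSO matched across wells / Reagent: thallium- and potassium-containing depolarizing buffer / Compound: one concentration, matched DMSO / Incubation: 20 min compound pretreatment at room temperature / Measured by: kinetic FluxOR fluorescence, 10 s baseline plus 110 s post-stimulus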
KCNK3 block = human KCNK3 channel inhibitors, primary screen, CHO cells, FluxOR thallium flux, B-score. AID 602410, 2012. FluxOR fluorescence; active compounds read low. actives 0.84% (n = 340,000). B-score at 10 µM. Potassium channel subfamily K member 3 (Homo sapiens), O14649;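 active = B-score under library mean minus 4 SD, starting fluorescence ratio at most library mean plus 5 SD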;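 also: more negative B-score means stronger inhibition of thallium flux through KCNK3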
Target sequence (O14649 whole entry, looked up): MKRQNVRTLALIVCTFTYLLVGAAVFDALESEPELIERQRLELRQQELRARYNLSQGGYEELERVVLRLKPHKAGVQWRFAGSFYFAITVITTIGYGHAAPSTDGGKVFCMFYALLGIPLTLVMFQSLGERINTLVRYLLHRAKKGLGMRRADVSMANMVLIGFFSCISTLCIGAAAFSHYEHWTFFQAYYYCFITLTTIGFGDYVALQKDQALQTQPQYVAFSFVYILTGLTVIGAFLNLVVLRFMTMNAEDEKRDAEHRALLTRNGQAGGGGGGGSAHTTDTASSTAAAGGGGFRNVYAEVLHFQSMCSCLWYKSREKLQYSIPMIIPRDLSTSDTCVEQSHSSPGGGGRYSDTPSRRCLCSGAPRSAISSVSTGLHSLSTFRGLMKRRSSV
hERG rescue = hERG rescue from dofetilide block, primary screen, cell-based, CHO-hERG, FluxOR thallium flux, dofetilide IC70; dofetilide IC70 present; actives 0.51% (n = 310,000); Voltage-gated inwardly rectifying potassium channel KCNH2 (Homo sapiens), Q12809; activation (rescue from dofetilide block), less the hit threshold, % at 10 µM;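 active = activation above the mean of controls blocked by dofetilide plus 5 SD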;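 also: thallium influx through hERG after potassium depolarization seen as dye fluorescence rise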
Kir21 block = inhibitors of mouse Kir2.1 inward-rectifier potassium channel; Inward rectifier potassium channel 2 (Mus musculus), P35561; HEK293-Kir2.1, FluxOR thallium flux fluorescence; active compounds read low; B-score at 10 µM; actives 0.85% (n = 310,000); AID 1672, 2009;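 active = fluorescence ratio B-score at or below minus 3 SD of library scores, with starting-brightness B-score within 2 SD, cut at about -4.2 in these data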;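 also: channel flux triggered by added potassium and thallium sulfate stimulus; B-score of peak minus minimum fluorescence over baseline after thallium stimulus; more negative B-score means stronger Kir2.1 block with less thallium influx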
KCNQ1 block = inhibitors of human KCNQ1 channel, primary screen, cell-based, thallium flux, high-throughput; AID 2642, 2010; CHO-K1 KCNQ1, FluxOR thallium flux fluorescence; active compounds read high; B-score at 10 µM; Potassium voltage-gated channel subfamily KQT member 1 (Homo sapiens), P51787; actives 1.3% (n = 310,000);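 active = compounds whose thallium flux B-score, printed positive for inhibition, exceeds three library SD while starting fluorescence stays within three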;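 also: channel opened by potassium depolarization with thallium stimulus after 20 min compound exposure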
KCNK9 inh = KCNK9 potassium channel inhibitors, primary screen, HEK293 cells, thallium flux | Potassium channel subfamily K member 9 (Homo sapiens), Q9NPC2 | FluxOR thallium flux fluorescence; active compounds read low | B-score at 10 µM | actives 1.2% (n = 310,000);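 active = ratio B-score over 3 SD below the library mean, with starting fluorescence within 5 SD of its mean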;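 also: negative B-score means less thallium flux so channel inhibition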
KCNK9 inh conf = KCNK9 potassium channel inhibitors, confirmation, HEK293 cells, thallium flux, duplicate; shares compounds with KCNK9 inh; FluxOR thallium flux fluorescence; inhibition, % at 10 µM; actives 43% (n = 4,900);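 active = thallium signal inhibited by more than 5 SD of the compound-free buffer control wells, on both duplicate plates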
Kir2-1 spec = mouse Kir2.1 channel inhibition, confirmation, selectivity assay for KCNK9 modulator project, cell-based, HEK293, thallium flux; shares compounds with KCNK9 inh; Kir2.1 cells, FluxOR thallium flux fluorescence; inhibition, % at 10 µM; actives 4% (n = 4,900); AID 492993, 2010;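 active = thallium signal drop more than 5 SD beyond the mean of the no-compound control wells, seen in both duplicate plates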;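 also: signal is fluorescence rise after thallium addition divided by baseline fluorescence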
HEK293 Tl ctr = thallium flux in non-induced HEK293 cells, confirmation, counter-screen for KCNK9 inhibitor project, cell-based, second counter screen, non-induced KCNK9-HEK293; shares compounds with KCNK9 inh; FluxOR thallium flux; inhibition, % at 10 µM; actives 40% (n = 4,900); AID 492997, 2010;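 active = thallium signal drop beyond 5 SD of the untreated control mean, on both duplicate plates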
Hits are given with their value.

What do the screens show for `O=C(Cc1ccccc1)NNc1c2ccccc2nc2ccccc12`?
KCNQ1 act: inactive; KCNK3 block: inactive; hERG rescue: inactive; Kir21 block: inactive; KCNQ1 block: inactive; KCNK9 inh: inactive

What do the screens show for `CCn1cc(/C=C(\NC(=O)c2ccccc2F)C(=O)NCCN2CCOCC2)c2ccccc21`?
KCNQ1 act: inactive; KCNK3 block: inactive; hERG rescue: inactive; Kir21 block: inactive; KCNQ1 block: inactive; KCNK9 inh: inactive; KCNK9 inh conf: inactive; Kir2-1 spec: inactive; HEK293 Tl ctr: inactive

Results for COc1ccccc1C1=NC(c2ccc(F)cc2)N=C1C (stereo not given) ?
KCNQ1 act: inactive; KCNK3 block: inactive; hERG rescue: inactive; Kir21 block: inactive; KCNQ1 block: inactive; KCNK9 inh: inactive; KCNK9 inh conf: inactive; Kir2-1 spec: inactive; HEK293 Tl ctr: inactive

What do the screens show for `Cc1cccc(-c2nnc(SCC(=O)c3ccc(O)cc3O)n2C)c1`?
KCNQ1 act: inactive; KCNK3 block: inactive; hERG rescue: inactive; Kir21 block: inactive; KCNQ1 block: inactive; KCNK9 inh: inactive

How did CCCNC(=O)COC(=O)c1cc(-c2ccc(OC)cc2)nc2ccccc12 do in these assays?
KCNQ1 act: inactive; KCNK3 block: inactive; hERG rescue: inactive; Kir21 block: inactive; KCNQ1 block: inactive; KCNK9 inh: inactive

How did Cc1cc(C(=O)N/N=C/c2ccc(-c3cccc(Cl)c3)o2)n[nH]1 do in these assays?
KCNQ1 act: inactive; KCNK3 block: inactive; hERG rescue: inactive; Kir21 block: inactive; KCNQ1 block: inactive; KCNK9 inh: -14; KCNK9 inh conf: 34%; Kir2-1 spec: inactive; HEK293 Tl ctr: 32%

Results for Cc1cccc(C)c1NC(=O)/C(=C/c1ccco1)c1ccccc1 ?
KCNQ1 act: inactive; KCNK3 block: inactive; hERG rescue: inactive; Kir21 block: inactive; KCNQ1 block: inactive; KCNK9 inh: inactive

How did COC(=O)c1ccccc1NC(=O)CN1CCC(C)CC1 do in these assays?
KCNQ1 act: inactive; KCNK3 block: inactive; hERG rescue: inactive; Kir21 block: inactive; KCNQ1 block: inactive; KCNK9 inh: inactive

What do the screens show for `COc1cccc(C(=O)C2CCCN(Cc3cccc(-n4nc(C)cc4C)c3)C2)c1` (stereo not given)?
KCNQ1 act: inactive; KCNK3 block: inactive; hERG rescue: inactive; Kir21 block: inactive; KCNQ1 block: inactive; KCNK9 inh: inactive; KCNK9 inh conf: inactive; Kir2-1 spec: inactive; HEK293 Tl ctr: inactive

How did COc1ccc(-c2cc(-c3ccccc3)nc(NN)n2)cc1OC do in these assays?
KCNQ1 act: inactive; KCNK3 block: inactive; hERG rescue: inactive; Kir21 block: inactive; KCNQ1 block: inactive; KCNK9 inh: inactive

Results for CCc1ccc2nc(NC(=O)C3CCN(c4ncnc5sc(C)c(C)c45)CC3)sc2c1 ?
KCNK3 block: inactive

Results for Nc1c(C2CCCCC2)c(=O)on1C(=O)c1ccccc1 ?
KCNK3 block: inactive

Results for COc1ccc(NC(=O)C(=O)NCC(c2ccco2)N2CCc3ccccc3C2)cc1OC (stereo not given) ?
KCNQ1 act: inactive; KCNK3 block: inactive; hERG rescue: inactive; Kir21 block: inactive; KCNQ1 block: inactive; KCNK9 inh: inactive

What do the screens show for `CCOc1ccc(-c2cc3nc(C4CCN(C(=O)OC(C)(C)C)CC4)c(C(=O)O)cn3n2)cc1`?
KCNQ1 act: inactive; KCNK3 block: inactive; hERG rescue: inactive; Kir21 block: inactive; KCNQ1 block: inactive; KCNK9 inh: inactive; KCNK9 inh conf: inactive; Kir2-1 spec: inactive; HEK293 Tl ctr: 34%

How did O=C1ON=C(c2ccc(Cl)c([N+](=O)[O-])c2)/C1=C/c1cccc([N+](=O)[O-])c1O do in these assays?
KCNK3 block: inactive

How did O=C(CCCOc1ccccc1)NC1CCCc2ccccc21 (stereo not given) do in these assays?
KCNQ1 act: inactive; KCNK3 block: inactive; hERG rescue: inactive; Kir21 block: inactive; KCNQ1 block: inactive; KCNK9 inh: inactive; KCNK9 inh conf: inactive; Kir2-1 spec: inactive; HEK293 Tl ctr: inactive

How did O=C(Cc1coc2ccc3ccccc3c12)NC1CCCc2ccccc21 (stereo not given) do in these assays?
KCNQ1 act: inactive; KCNK3 block: inactive; hERG rescue: inactive; Kir21 block: inactive; KCNQ1 block: inactive; KCNK9 inh: -11; KCNK9 inh conf: 66%; Kir2-1 spec: inactive; HEK293 Tl ctr: 36%

How did O=C(NCCC1=CCCCC1)C1CCN(S(=O)(=O)c2ccccc2C(F)(F)F)CC1 do in these assays?
KCNQ1 act: inactive; KCNK3 block: inactive; hERG rescue: inactive; Kir21 block: inactive; KCNQ1 block: inactive; KCNK9 inh: inactive

Results for CCCN(CCC)C(=O)CC(c1ccccc1)c1cc(Br)ccc1O (stereo not given) ?
KCNQ1 act: inactive; KCNK3 block: inactive; hERG rescue: inactive; Kir21 block: inactive; KCNQ1 block: inactive; KCNK9 inh: -13; KCNK9 inh conf: 36%; Kir2-1 spec: inactive; HEK293 Tl ctr: 40%

How did Cc1cc(Cl)ccc1OCCCC(=O)N1CCCc2ccccc21 do in these assays?
KCNQ1 act: inactive; KCNK3 block: inactive; hERG rescue: inactive; Kir21 block: inactive; KCNQ1 block: inactive; KCNK9 inh: inactive; KCNK9 inh conf: inactive; Kir2-1 spec: 67%; HEK293 Tl ctr: inactive

Screening data deposited in PubChem by Johns Hopkins Ion Channel Center.
